Results taken from ChEMBL document CHEMBL1146878, “A novel class of AMPA receptor allosteric modulators. Part 1: design, synthesis, and SAR of 3-aryl-4-cyano-5-substituted-heteroaryl-2-carboxylic acid derivatives” (Bioorg Med Chem Lett, 2006).

How the values were obtained:
Format in all cases: functional, cell-based
Glutamate receptor 4 [1] = target: T1, Glutamate receptor 4 (Homo sapiens, UniProt P48058); assay: Activity against human GLUR4 flop expressed in HEK293 cells assessed as glutamate-stimulated calcium influx by FLIPR assay
T1 sequence (P48058 whole entry, canonical isoform): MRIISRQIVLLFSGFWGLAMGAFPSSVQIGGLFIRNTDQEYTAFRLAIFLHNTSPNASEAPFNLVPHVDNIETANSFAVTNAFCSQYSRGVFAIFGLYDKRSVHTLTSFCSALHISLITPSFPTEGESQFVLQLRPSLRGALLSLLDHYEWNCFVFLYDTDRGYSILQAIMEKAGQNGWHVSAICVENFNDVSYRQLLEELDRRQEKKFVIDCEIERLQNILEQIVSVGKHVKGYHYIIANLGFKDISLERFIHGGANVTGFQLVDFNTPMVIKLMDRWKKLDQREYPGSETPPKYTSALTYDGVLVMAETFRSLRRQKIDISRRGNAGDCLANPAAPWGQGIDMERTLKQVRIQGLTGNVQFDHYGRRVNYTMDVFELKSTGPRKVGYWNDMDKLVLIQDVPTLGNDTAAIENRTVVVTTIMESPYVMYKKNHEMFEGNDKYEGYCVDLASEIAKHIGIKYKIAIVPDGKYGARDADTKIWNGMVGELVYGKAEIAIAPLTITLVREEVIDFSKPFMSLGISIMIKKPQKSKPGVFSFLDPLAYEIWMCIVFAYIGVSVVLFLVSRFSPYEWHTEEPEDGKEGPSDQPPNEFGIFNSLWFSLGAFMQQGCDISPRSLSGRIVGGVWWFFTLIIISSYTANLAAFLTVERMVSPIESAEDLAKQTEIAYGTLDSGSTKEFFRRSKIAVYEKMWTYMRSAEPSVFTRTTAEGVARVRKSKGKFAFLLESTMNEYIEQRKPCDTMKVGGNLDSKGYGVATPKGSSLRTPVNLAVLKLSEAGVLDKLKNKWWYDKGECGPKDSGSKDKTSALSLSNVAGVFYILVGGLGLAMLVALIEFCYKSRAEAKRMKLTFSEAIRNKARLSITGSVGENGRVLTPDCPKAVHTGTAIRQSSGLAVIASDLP
Summary of the method: (§1)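 Stably transfected HEK-293 cells expressing homomeric GluR4 (flip or flop splice form) loaded with 8 µM Fluo3-AM for 60 min in HEPES-buffered saline (5 mM CaCl2, 5.5 mM glucose). Compounds from DMSO (0.1–3 µM) co-applied with 100 µM glutamate; calcium influx read by FLIPR. Duplicate 10-point curves; response expressed as % of 100 µM cyclothiazide, EC50 calculated.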

Glutamate receptor 2 [2] = target: T2, Glutamate receptor 2 (Homo sapiens, UniProt P42262); assay: Activity against human GLUR2 flip expressed in HEK293 cells assessed as glutamate-stimulated calcium influx by FLIPR assay
T2 sequence (P42262 whole entry): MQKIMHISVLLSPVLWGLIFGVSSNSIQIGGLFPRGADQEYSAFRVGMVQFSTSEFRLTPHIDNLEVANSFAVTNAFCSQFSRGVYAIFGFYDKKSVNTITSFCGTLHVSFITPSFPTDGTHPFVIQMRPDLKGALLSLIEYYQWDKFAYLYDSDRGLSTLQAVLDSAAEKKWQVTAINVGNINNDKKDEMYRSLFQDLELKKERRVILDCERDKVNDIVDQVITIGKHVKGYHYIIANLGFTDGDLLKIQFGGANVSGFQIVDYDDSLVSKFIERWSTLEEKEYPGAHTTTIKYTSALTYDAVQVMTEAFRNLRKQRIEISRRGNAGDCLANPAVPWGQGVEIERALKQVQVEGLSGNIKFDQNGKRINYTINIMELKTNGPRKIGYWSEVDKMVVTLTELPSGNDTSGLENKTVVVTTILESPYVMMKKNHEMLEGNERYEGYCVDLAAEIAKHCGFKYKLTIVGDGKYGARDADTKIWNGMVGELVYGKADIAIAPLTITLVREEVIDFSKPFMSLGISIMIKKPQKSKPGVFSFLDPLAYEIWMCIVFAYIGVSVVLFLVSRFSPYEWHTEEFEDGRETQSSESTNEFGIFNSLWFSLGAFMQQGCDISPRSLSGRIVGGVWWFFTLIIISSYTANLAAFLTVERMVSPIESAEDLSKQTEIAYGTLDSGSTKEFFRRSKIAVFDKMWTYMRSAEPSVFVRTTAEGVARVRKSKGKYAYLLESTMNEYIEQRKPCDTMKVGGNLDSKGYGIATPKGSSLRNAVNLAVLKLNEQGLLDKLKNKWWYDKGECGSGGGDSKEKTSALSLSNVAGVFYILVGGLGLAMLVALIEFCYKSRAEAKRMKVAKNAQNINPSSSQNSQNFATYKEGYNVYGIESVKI

Glutamate receptor 2 [3] = target: T2, Glutamate receptor 2; assay: Activity against human GLUR2 flop expressed in HEK293 cells assessed as glutamate-stimulated calcium influx by FLIPR assay
Glutamate receptor 4 [4] = target: T1, Glutamate receptor 4; assay: Activity against human GLUR4 flip expressed in HEK293 cells assessed as glutamate-stimulated calcium influx by FLIPR assay; summary of the method: as §1

| EC50 (Glutamate receptor 4 [1]) [µM] | EC50 (Glutamate receptor 4 [4]) [µM] | Structure (SMILES) | EC50 (Glutamate receptor 2 [2]) [µM] | EC50 (Glutamate receptor 2 [3]) [µM] |
| --- | --- | --- | --- | --- |
| > 3 | 2.89 | CCCSc1sc(C(=O)O)c(-c2ccc(C(C)(C)C)cc2)c1C#N |  |  |
| 0.488 | 0.273 | CC(C)(C)c1ccc(-c2c(C(=O)O)sc(C(F)(F)F)c2C#N)cc1 | 0.078 | 0.231 |
| > 3 | 0.489 | C[S+]([O-])c1sc(C(=O)O)c(-c2ccc(C(C)(C)C)cc2)c1C#N (stereo not given) |  |  |
| > 3 | 0.44 | CCSc1sc(C(=O)O)c(-c2ccc(C(C)(C)C)cc2)c1C#N |  |  |
| > 3 | 1.87 | CC(C)Sc1sc(C(=O)O)c(-c2ccc(C(C)(C)C)cc2)c1C#N |  |  |
| > 3 | 0.474 | CN(C)c1sc(C(=O)O)c(-c2ccc(C(C)(C)C)cc2)c1C#N | 0.176 | 2.85 |
| > 3 | 0.629 | CC(C)(C)c1ccc(-c2c(C(=O)O)sc(S(C)(=O)=O)c2C#N)cc1 | 0.333 | 1.81 |

More lines, now with the values behind:

| Structure (SMILES) | EC50 (Glutamate receptor 4 [1]) [µM] | EC50 (Glutamate receptor 4 [4]) [µM] | EC50 (Glutamate receptor 2 [2]) [µM] | EC50 (Glutamate receptor 2 [3]) [µM] |
| --- | --- | --- | --- | --- |
| CC(C)(C)c1ccc(-c2c(C(=O)O)sc(N3CCCC3)c2C#N)cc1 | > 3 | 1.01 | 1.14 | 2.43 |
| CSc1sc(C(=O)O)c(-c2ccc(-c3ccccc3)cc2)c1C#N | > 3 | 0.795 |  |  |
| CCOC(=O)c1sc(SC)c(C#N)c1-c1ccc(C(C)(C)C)cc1 | > 3 | > 3 | > 3 | > 3 |
| CC(C)(C)c1ccc(-c2c(C(=O)O)sc(Sc3ccccc3)c2C#N)cc1 | > 3 | > 3 |  |  |
| CSc1c(C#N)c(-c2ccc(C(C)(C)C)cc2)c(C(=O)O)n1C | 1.42 | 0.554 | 0.684 | 0.663 |
| CSc1oc(C(=O)O)c(-c2ccc(C(C)(C)C)cc2)c1C#N | > 3 | 1.98 |  |  |
| CC(C)(C)c1ccc(-c2c(C#N)csc2C(=O)O)cc1 | > 3 | > 3 | > 3 | > 3 |
| CC(CNS(=O)(=O)C(C)C)c1ccc(-c2ccc(C#N)cc2)cc1 (stereo not given) | 1.06 | 0.42 | 0.559 | 1.91 |
| CCc1sc(C(=O)O)c(-c2ccc(C(C)(C)C)cc2)c1C#N | 1.22 | 0.183 | 0.047 | 0.216 |
